From ChEMBL document CHEMBL1138736, “Imidazoquinoxaline Src-family kinase p56Lck inhibitors: SAR, QSAR, and the discovery of (S)-N-(2-chloro-6-methylphenyl)-2-(3-methyl-1-piperazinyl)imidazo- [1,5-a]pyrido[3,2-e]pyrazin-6-amine (BMS-279700) as a potent and orally active inhibitor with excellent in vivo antiinflammatory activity” (J Med Chem, 2004)
Where “and” joins values, the source holds several entries; their conditions need not be identical. Equal entries are not always repeated.

Columns and labels:
[1] = Inhibition of recombinant p56 Lck tyrosine kinase expressed in insect cells
How it was run: (§1)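 His-tagged recombinant Lck made in insect cells by baculovirus and purified on nickel affinity resin. Kinase buffer is 20 mM MOPS pH 7 with 10 mM MgCl2, and the test compound is present. It is stopped after 10 min with TCA/pyrophosphate then BSA. Enolase is precipitated at 4 °C, filtered and counted by scintillation.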

[2] = Inhibition of Human PBL (T cell) proliferation; type: functional
How it was run: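 Normal human peripheral blood T cells are added with test compound and anti-CD28 (E.3) antibody to wells precoated with anti-CD3 mAb (G19-4). After 3 days [3H]-thymidine is added, and after further incubation the cells are harvested and incorporation is counted by scintillation.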

[3] = biological target: Tyrosine-protein kinase SYK (Homo sapiens, UniProt P43405); experiment: Inhibition of Syk protein tyrosine kinase
[4] = Inhibition of p56 Lck tyrosine kinase; how it was run: as §1
[5] = biological target: Tyrosine-protein kinase Fgr (Homo sapiens, UniProt P09769); experiment: Inhibition of Fgr protein kinase
Sequence of Tyrosine-protein kinase Fgr (P09769 whole entry): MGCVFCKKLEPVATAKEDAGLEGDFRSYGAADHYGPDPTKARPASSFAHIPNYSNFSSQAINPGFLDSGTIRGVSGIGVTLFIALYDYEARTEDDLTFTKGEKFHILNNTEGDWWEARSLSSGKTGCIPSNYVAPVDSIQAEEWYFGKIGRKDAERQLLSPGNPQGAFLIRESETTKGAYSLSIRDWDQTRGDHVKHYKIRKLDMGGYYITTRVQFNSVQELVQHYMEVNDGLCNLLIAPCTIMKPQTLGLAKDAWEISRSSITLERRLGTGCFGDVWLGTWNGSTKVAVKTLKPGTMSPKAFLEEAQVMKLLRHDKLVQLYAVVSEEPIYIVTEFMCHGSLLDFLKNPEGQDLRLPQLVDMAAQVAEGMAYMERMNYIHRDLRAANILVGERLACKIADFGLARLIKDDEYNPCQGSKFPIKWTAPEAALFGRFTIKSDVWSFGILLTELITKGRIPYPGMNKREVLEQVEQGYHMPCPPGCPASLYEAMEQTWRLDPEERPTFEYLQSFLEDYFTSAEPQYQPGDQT

[6] = Inhibition of Protein kinase A
[7] = biological target: Receptor tyrosine-protein kinase erbB-2 (Homo sapiens, UniProt P04626); experiment: Inhibition of HER2 kinase
Sequence of Receptor tyrosine-protein kinase erbB-2 (P04626 whole entry): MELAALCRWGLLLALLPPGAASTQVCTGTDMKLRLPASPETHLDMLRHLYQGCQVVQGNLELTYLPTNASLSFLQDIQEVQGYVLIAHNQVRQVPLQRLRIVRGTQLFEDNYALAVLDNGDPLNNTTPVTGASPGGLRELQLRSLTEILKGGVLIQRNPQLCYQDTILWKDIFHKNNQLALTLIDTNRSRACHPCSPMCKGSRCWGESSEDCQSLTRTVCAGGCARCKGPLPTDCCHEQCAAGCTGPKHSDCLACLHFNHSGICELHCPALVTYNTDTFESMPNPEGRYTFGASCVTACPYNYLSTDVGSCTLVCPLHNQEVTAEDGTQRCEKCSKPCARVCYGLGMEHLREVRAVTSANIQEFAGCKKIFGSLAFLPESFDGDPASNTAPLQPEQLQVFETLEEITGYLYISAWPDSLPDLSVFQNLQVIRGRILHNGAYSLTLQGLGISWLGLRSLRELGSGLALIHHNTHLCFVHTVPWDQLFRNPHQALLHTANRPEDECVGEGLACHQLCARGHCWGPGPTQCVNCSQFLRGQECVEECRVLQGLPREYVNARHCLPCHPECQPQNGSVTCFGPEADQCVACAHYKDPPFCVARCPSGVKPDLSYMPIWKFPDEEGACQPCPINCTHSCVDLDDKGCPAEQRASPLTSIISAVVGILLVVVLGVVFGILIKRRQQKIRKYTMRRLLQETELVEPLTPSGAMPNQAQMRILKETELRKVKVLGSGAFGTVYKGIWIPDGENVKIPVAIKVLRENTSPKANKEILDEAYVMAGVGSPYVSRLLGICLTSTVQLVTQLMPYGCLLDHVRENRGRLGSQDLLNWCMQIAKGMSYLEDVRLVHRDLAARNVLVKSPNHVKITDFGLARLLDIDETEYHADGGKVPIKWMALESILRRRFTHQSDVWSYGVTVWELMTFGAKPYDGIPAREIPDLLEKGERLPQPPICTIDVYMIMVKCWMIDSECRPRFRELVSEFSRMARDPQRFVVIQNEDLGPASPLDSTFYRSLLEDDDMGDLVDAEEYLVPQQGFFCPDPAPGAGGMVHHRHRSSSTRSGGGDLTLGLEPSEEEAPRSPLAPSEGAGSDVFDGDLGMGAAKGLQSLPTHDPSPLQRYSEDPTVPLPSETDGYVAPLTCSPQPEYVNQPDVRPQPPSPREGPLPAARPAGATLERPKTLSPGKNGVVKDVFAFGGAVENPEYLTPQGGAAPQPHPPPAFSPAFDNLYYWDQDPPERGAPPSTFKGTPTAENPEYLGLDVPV

[8] = Inhibition of Platelet-derived growth factor receptor
[9] = Inhibition of Blk kinase
[10] = biological target: T1, Inhibitor of nuclear factor kappa-B kinase subunit alpha (Homo sapiens, UniProt O15111); experiment: Inhibition of I kappa-B kinase alpha
T1 sequence (O15111 whole entry): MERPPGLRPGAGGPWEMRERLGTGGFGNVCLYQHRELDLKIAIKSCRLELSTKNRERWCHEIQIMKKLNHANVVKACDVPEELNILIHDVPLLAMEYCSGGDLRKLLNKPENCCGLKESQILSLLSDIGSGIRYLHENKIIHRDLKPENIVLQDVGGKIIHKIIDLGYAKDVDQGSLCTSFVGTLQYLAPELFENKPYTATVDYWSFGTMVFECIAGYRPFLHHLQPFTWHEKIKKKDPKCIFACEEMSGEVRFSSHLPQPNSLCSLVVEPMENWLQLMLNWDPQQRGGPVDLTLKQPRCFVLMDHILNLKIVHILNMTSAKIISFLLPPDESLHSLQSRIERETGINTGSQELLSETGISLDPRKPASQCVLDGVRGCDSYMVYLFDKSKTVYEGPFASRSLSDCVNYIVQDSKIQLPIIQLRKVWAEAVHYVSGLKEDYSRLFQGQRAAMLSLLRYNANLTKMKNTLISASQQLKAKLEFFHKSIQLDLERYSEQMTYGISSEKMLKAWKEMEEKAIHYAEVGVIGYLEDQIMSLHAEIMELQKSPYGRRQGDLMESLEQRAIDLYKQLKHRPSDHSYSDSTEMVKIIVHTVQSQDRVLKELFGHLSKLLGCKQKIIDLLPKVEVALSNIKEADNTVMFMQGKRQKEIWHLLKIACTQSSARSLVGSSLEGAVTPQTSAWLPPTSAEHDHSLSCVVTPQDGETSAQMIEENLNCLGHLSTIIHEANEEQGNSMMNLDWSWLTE

[11] = Binding affinity for recombinant Lck/Yes-related tyrosine kinase expressed in insect cells
[12] = biological target: T2, Tyrosine-protein kinase ZAP-70 (Homo sapiens, UniProt P43403); experiment: Inhibition of Zeta-chain (TCR) associated protein kinase 70 kDa (ZAP-70)
T2 sequence (P43403 whole entry): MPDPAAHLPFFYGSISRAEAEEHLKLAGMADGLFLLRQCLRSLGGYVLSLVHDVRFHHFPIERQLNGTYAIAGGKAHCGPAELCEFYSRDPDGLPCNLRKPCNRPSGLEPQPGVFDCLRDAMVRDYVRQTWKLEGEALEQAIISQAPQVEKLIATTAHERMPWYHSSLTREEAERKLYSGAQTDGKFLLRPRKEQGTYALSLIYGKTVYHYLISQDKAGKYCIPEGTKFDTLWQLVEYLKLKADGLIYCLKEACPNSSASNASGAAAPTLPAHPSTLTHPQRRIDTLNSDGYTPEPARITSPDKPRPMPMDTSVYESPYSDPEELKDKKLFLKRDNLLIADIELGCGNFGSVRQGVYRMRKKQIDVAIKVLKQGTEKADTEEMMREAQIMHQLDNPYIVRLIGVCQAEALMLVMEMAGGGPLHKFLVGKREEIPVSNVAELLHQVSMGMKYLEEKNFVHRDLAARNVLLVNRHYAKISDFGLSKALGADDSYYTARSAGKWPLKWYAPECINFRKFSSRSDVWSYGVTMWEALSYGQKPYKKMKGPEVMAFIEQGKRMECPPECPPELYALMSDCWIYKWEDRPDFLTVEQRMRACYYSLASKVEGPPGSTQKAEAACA

MAP kinase p38 = MAP kinase p38 (Homo sapiens, UniProt O15264+Q15759+Q16539+P53778); experiment: Inhibition of p38 MAP-kinase; type: protein assay
[13] = biological target: Tyrosine-protein kinase HCK (Homo sapiens, UniProt P08631); experiment: Inhibition of Hck kinase
Sequence of Tyrosine-protein kinase HCK (P08631 whole entry): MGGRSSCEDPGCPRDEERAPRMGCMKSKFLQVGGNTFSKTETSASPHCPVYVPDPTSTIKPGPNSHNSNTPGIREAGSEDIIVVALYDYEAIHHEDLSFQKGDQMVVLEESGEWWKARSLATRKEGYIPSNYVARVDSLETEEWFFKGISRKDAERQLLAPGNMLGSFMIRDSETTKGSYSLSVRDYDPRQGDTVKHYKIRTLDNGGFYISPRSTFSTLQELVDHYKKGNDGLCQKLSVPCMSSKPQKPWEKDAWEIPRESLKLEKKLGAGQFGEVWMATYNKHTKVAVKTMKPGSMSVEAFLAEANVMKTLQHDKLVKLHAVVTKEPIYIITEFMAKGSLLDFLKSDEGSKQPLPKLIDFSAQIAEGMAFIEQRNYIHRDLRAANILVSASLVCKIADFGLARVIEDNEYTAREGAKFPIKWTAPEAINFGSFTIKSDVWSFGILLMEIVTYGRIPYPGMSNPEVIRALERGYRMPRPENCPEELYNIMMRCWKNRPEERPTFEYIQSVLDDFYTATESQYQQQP

Protein kinase C (PKC) = experiment: Inhibition of PKC kinase; type: protein assay
[14] = biological target: Tyrosine-protein kinase Yes (Homo sapiens, UniProt P07947); experiment: Inhibition of Yes kinase
Sequence of Tyrosine-protein kinase Yes (P07947 whole entry): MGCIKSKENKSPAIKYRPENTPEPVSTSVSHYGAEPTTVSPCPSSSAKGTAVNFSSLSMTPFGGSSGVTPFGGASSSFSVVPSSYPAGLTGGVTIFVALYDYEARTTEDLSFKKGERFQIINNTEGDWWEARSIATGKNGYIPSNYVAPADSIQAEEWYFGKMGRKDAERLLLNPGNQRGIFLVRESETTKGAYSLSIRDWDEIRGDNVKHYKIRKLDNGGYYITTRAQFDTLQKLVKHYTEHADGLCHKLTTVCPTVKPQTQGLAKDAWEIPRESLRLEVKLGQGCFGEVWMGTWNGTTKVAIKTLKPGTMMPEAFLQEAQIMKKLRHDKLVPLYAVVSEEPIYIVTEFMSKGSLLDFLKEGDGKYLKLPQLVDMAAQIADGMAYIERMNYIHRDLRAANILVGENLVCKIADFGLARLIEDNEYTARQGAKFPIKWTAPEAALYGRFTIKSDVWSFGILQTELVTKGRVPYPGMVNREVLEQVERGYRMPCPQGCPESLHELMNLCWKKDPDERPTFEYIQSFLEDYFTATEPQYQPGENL

[15] = biological target: T3, Inhibitor of nuclear factor kappa-B kinase subunit beta (Homo sapiens, UniProt O14920); experiment: Inhibition of I-kappa-B-kinase beta
T3 sequence (O14920 whole entry): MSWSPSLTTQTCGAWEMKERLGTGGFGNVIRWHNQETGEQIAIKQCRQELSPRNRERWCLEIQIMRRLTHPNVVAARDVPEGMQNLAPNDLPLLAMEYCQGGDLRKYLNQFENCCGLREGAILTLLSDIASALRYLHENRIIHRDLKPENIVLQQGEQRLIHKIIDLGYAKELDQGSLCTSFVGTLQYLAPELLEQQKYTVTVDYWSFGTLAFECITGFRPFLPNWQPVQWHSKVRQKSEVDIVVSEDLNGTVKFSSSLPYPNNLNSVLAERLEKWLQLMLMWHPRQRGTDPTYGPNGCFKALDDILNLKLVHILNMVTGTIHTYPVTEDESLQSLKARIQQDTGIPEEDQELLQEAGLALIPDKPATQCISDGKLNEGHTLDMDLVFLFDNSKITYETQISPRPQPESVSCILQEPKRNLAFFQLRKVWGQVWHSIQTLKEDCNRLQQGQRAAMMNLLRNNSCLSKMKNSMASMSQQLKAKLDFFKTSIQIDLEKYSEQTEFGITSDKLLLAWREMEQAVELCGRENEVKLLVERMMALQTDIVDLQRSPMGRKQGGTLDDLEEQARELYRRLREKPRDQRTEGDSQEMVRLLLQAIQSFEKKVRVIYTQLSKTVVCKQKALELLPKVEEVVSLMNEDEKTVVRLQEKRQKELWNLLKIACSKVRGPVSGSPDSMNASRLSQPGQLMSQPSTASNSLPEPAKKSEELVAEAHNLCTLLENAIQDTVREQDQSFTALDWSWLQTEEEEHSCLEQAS

[16] = biological target: Tyrosine-protein kinase Fyn (Homo sapiens, UniProt P06241); experiment: Inhibition of Fyn protein kinase
Sequence of Tyrosine-protein kinase Fyn (P06241 whole entry): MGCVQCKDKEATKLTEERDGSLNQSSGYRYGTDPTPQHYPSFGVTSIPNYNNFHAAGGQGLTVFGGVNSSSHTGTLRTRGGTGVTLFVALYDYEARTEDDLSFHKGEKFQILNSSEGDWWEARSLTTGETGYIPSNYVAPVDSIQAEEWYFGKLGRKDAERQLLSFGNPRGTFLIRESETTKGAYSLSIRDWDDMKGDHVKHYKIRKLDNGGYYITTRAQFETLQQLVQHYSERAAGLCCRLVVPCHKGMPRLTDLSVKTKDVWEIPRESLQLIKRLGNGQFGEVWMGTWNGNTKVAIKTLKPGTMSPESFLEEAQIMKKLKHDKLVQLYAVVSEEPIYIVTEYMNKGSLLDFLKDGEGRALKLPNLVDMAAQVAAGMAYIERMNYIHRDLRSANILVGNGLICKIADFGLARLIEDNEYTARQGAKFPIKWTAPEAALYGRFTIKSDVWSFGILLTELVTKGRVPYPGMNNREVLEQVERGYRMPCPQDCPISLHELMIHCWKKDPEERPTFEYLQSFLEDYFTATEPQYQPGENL

[17] = biological target: Tyrosine-protein kinase Lyn (Homo sapiens, UniProt P07948); experiment: Inhibition of Lyn kinase
Sequence of Tyrosine-protein kinase Lyn (P07948 whole entry): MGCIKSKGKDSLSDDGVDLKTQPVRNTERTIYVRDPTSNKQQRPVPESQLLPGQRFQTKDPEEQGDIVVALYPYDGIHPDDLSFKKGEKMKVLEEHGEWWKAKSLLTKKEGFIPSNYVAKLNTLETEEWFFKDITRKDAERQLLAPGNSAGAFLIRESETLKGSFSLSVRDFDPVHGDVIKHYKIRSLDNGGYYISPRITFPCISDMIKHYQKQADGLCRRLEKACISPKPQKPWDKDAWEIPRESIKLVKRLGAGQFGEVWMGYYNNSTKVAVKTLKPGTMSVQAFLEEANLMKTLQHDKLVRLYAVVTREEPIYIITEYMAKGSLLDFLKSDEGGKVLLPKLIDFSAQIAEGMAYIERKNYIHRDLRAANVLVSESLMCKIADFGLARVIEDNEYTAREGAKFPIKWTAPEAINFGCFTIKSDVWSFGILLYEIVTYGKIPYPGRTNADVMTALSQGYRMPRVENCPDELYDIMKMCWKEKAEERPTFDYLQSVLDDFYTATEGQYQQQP

[18] = Binding affinity for recombinant p56 Lck tyrosine kinase expressed in insect cells; how it was run: as §1

| Compound | IC50 [1] | IC50 ([2]; Homo sapiens) | further results |
| --- | --- | --- | --- |
| Cc1cccc(Cl)c1Nc1nc2cnc(N3C[C@@H](C)N[C@@H](C)C3)cc2n2cncc12 | 29 nM |  |  |
| Cc1cccc(Cl)c1Nc1nc2ccc(N3CCOCC3)nc2n2cncc12 | 1 nM | 1900 nM |  |
| Cc1cccc(Cl)c1Nc1nc2ccc(N3CCN(CCN(C)C)CC3)nc2n2cncc12 | 2 nM | 250 nM |  |
| Cc1cccc(Cl)c1Nc1nc2ccc(N3CCN[C@@H](C)C3)nc2n2cncc12 |  |  | IC50 [3]: > 10000 nM; IC50 [4]: 4 nM; IC50 [2]: 273 nM and > 100 nM; IC50 [5]: 2.8 nM; IC50 [6]: > 10000 nM; IC50 [7]: > 1000 nM; IC50 [8]: > 1000 nM; IC50 [9]: 27 nM; IC50 [10]: > 10000 nM; Kd [11]: 0.17 nM; Ki [11]: 0.55 nM; IC50 [12]: > 1000 nM; IC50 (MAP kinase p38): 380 nM; IC50 [13]: 23 nM; IC50 (Protein kinase C (PKC)): > 10000 nM; IC50 [14]: 4.7 nM; IC50 [15]: > 10000 nM; IC50 [16]: 5 nM; IC50 [17]: 0.5 nM |
| Cc1cccc(Cl)c1Nc1nc2ccc(N(C)C[C@@H](O)CO)nc2n2cncc12 | 7 nM | 300 nM |  |
| Cc1cccc(Cl)c1Nc1nc2ccc(N3CC[C@@H](N)C3)nc2n2cncc12 | 7 nM | 310 nM |  |
| Cc1cccc(Cl)c1Nc1nc2cc(N(C)CCN(C)C)ncc2n2cncc12 | 240 nM |  |  |
| Cc1cccc(Cl)c1Nc1nc2ccc(-n3ccnc3)nc2n2cncc12 | 5 nM | 470 nM |  |
| Cc1cccc(Cl)c1Nc1nc2ccc(N3CCN(C)CC3)nc2n2cncc12 | 1 nM | 400 nM |  |
| Cc1cccc(Cl)c1Nc1nc2ccc(Cl)nc2n2cncc12 | 25 nM |  |  |
| Cc1cccc(Cl)c1Nc1nc2ccc(N3CCCNCC3)nc2n2cncc12 | 6 nM | 540 nM |  |
| Cc1cccc(Cl)c1Nc1nc2ccc(N3C[C@@H](O)[C@H](O)C3)nc2n2cncc12 | 5 nM | 440 nM |  |
| Cc1cccc(Cl)c1Nc1nc2ccc(N3C[C@@H](C)N[C@@H](C)C3)nc2n2cncc12 | 2 nM | 400 nM |  |
| Cc1cccc(Cl)c1Nc1nc2cc(N(C)CCN3CCOCC3)ncc2n2cncc12 | 103 nM |  |  |
| CCN(CC)c1ccc2nc(Nc3c(C)cccc3Cl)c3cncn3c2n1 | 2 nM | 2100 nM |  |
| Cc1cccc(Cl)c1Nc1nc2ccc(N3CC[C@H](N)C3)nc2n2cncc12 | 6 nM | 370 nM |  |
| COc1cc2c(cc1NCCN(C)C)nc(Nc1c(C)cccc1Cl)c1cncn12 |  | 194 nM |  |
| COc1ncc2c(n1)nc(Nc1c(C)cccc1Cl)c1cncn12 | > 780 nM |  |  |
| Cc1cccc(Cl)c1Nc1nc2ccc(NCCO)nc2n2cncc12 | 3 nM | 490 nM |  |
| Cc1cccc(Cl)c1Nc1nc2ccc(N(C)C[C@H](O)CO)nc2n2cncc12 | 13 nM | 630 nM |  |
| Cc1cccc(Cl)c1Nc1nc2ccc(N3CCN[C@H](C)C3)nc2n2cncc12 | 2 nM | 240 nM |  |
| Cc1cccc(Cl)c1Nc1nc2ncccc2n2cncc12 | 90 nM |  |  |
| Cc1cccc(Cl)c1Nc1nc2ccc(N3CC[C@H](O)C3)nc2n2cncc12 | 4 nM | 340 nM |  |

| Compound | IC50 [1] | IC50 ([2]; Homo sapiens) | further results |
| --- | --- | --- | --- |
| Cc1cccc(Cl)c1Nc1nc2ccc(N(C)CCO)nc2n2cncc12 | 3 nM | 620 nM |  |
| Cc1cccc(Cl)c1Nc1nc2ccc(N3CCCCC3)nc2n2cncc12 | 7 nM |  |  |
| Cc1cccc(Cl)c1Nc1nc2ccc(N3CCN[C@H](CO)C3)nc2n2cncc12 | 3 nM | 180 nM |  |
| Cc1cccc(Cl)c1Nc1nc2ccc(N(C)C)nc2n2cncc12 | 1 nM | 1200 nM | Log IC50 [18]: 3 µM |
| Cc1cccc(Cl)c1Nc1nc2cc(N3CCNCC3)ncc2n2cncc12 | 163 nM |  |  |
| Cc1cccc(C)c1Nc1nc2ncccc2n2cncc12 | 150 nM |  |  |
| CC1=NN(C)C2C1N=C(Nc1c(C)cccc1Cl)c1cnc(C)n12 (stereo unspecified) | > 780 nM |  |  |
| Cc1cccc(Cl)c1Nc1nc2ccc(N3C[C@H](O)[C@@H](O)C3)nc2n2cncc12 | 13 nM | > 2000 nM |  |
| Cc1cccc(Cl)c1NC1=NC2N=CN(C)C2n2c1cnc2C (stereo unspecified) | > 780 nM |  |  |
| Cc1cccc(Cl)c1Nc1nc2ccc(N3CC[C@@H](O)C3)nc2n2cncc12 | 8 nM | 730 nM |  |
| Cc1cccc(Cl)c1Nc1nc2ccc(N3CCN[C@@H](CO)C3)nc2n2cncc12 | 5 nM | 270 nM |  |
| Cc1cccc(Cl)c1Nc1nc2ccc(N(CCO)CCO)nc2n2cncc12 | 4 nM | 620 nM |  |
| Brc1ccccc1Nc1nc2ccccc2n2cncc12 |  | 17000 nM |  |
| Cc1cccc(C)c1Nc1nc2ccc(N3CCNCC3)nc2n2cncc12 | 1 nM | 230 nM |  |
| COc1ccc2c(c1)nc(Nc1c(C)cccc1Cl)c1cncn12 |  | 2600 nM |  |
| Cc1cccc(Cl)c1Nc1nc2ccncc2n2cncc12 | 1400 nM |  |  |
| Cc1cccc(Cl)c1Nc1nc2ccc(N3CCN(CCO)CC3)nc2n2cncc12 | 9 nM | 240 nM |  |
| Cc1cccc(Cl)c1Nc1nc2cnccc2n2cncc12 | 77 nM |  |  |
| COc1ccc2nc(Nc3c(C)cccc3Cl)c3cncn3c2n1 | 19 nM | 1800 nM |  |
| Cc1cccc(Cl)c1Nc1nc2ccccc2n2cncc12 | 9 nM | 5000 nM |  |
| Cc1cccc(Cl)c1Nc1nc2cccnc2n2cncc12 | 30 nM |  |  |
| COc1cc2nc(Nc3c(C)cccc3Cl)c3cncn3c2cc1OC |  | 670 nM |  |
| Cc1cccc(Cl)c1Nc1nc2ccc(N(C)CCN(C)C)nc2n2cncc12 | 71 nM |  |  |
